Experiments:
cells = conditions: Homo sapiens, MCF-10A, 24 h
MDA-MB-468 [1] = assay: cells; conditions: Homo sapiens, MDA-MB-468, 72 h
MDA-MB-231 [2] = assay: cells; conditions: Homo sapiens, MDA-MB-231, 72 h
[3] = target: Hepatocyte growth factor receptor (Homo sapiens, UniProt P08581); assay: Inhibition of recombinant human N-terminal His-tagged cytoplasmic c-MET kinase domain (956 to 1390 residues) phosphorylation expressed in baculovirus expression system using Tyr peptide-6 substrate incubated for 1 hr in presence of ATP by Z-Lyte assay
MDA-MB-231 [4] = assay: cells; conditions: Homo sapiens, MDA-MB-231, 24 h
MDA-MB-231 [5] = assay: Effect on total c-MET protein level in human MDA-MB-231 cells at 1 to 10 uM after 72 hrs by Western blot analysis; conditions: mda-mb-231, 72 h
In short: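 HGF-stimulated cells treated 72 h with 1, 5 or 10 µM or vehicle; RIPA lysates, BCA-normalised, SDS-PAGE, PVDF, blocked in 2% BSA/TBST; primary antibodies (1:1,000) overnight at 4°C against total c-Met and phospho-c-Met Y1234/1235, HRP secondary, ECL detection; β-tubulin loading control.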

MDA-MB-231 [6] = assay: Antiproliferative activity against human MDA-MB-231 spheroids expressing c-MET assessed as inhibition of HGF-induced spheroid growth measured every 4 hrs for 72 hrs by cell tracker red dye based 3D spheroid disaggregation assay; assay type: functional
In short: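 CellTracker Red-labelled cells, 1,000/well in ultra-low-attachment round-bottom wells with phenol-red-free DMEM, 10% FBS, 5% Matrigel; single spheroid formed over 24 h, then HGF stimulation with compound or DMSO; imaged every 4 h for 72 h at 37°C; average red-object area gives fold increase in spheroid size; 8 spheroids/group, repeated twice.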

MDA-MB-468 [7] = assay: Antiproliferative activity against human MDA-MB-468 cells expressing c-MET assessed as inhibition of HGF-induced cell growth incubated for 72 hrs by MTT assay
[8] = Cytotoxicity against human MCF10A cells assessed as inhibition of HGF-induced cell growth up to 80 uM incubated for 24 hrs by MTT assay; assay type: cell-based; conditions: mcf-10a
MDA-MB-231 [9] = assay: Antiproliferative activity against human MDA-MB-231 cells expressing c-MET assessed as inhibition of HGF-induced cell growth incubated for 72 hrs by MTT assay

Row | IC50 (MDA-MB-468 [1]) | IC50 (MDA-MB-231 [2]) | IC50 [3] | IC50 (MDA-MB-231 [4]) | SMILES | IC50 (cells) | other results
1 |  |  |  |  | COc1cc(/C=C/C(=O)OCCCc2ccc(O)cc2)cc(OC)c1O | 203 µM | 
2 | 79.1 µM | 72.3 µM | > 20 µM | 16.3 µM | COc1cc(/C=C/c2nc(-c3ccc(O)cc3)no2)cc(OC)c1O |  | 
3 | 9.9 µM | 8.2 µM | > 20 µM | 6.2 µM | COc1cc(/C=C\C(=O)OCCc2ccc(OC)c(OC)c2)ccc1O | 223 µM | 
4 |  |  |  |  | COc1cc(/C=C/C(=O)OCc2cc(OC)c(O)c(OC)c2)cc(OC)c1O | 172 µM | 
5 |  |  |  |  | COc1cc(/C=C/C(=O)OCCc2ccc(N)nc2)ccc1O | 213 µM | 
6 | 92.2 µM | 91.3 µM | > 20 µM | > 50 µM | COc1cc(CCC(=O)OCCc2ccc(O)cc2)cc(OC)c1O |  | 
7 |  |  |  |  | COc1cc(CCOC(=O)/C=C/c2cc(OC)c(O)c(OC)c2)ccc1O |  | Activity (MDA-MB-231 [5]): Non-toxic; growth inhibition (GI) (MDA-MB-231 [6]): Dose-dependent effect; growth inhibition (GI) (MDA-MB-468 [7]): Dose-dependent effect; Activity [8]: Non-toxic; growth inhibition (GI) (MDA-MB-231 [9]): Dose-dependent effect
8 | 15.9 µM | 11.8 µM | > 20 µM | 8.1 µM | COc1cc(/C=C/C(=O)Oc2ccc(O)cc2C(C)=O)cc(OC)c1O |  | 
9 | 91.1 µM | 89.9 µM | > 20 µM | 4.6 µM | COc1cc(/C=C/C=N/CCc2ccc(O)cc2)cc(OC)c1O |  | 
10 | 31.2 µM | 27.9 µM | > 20 µM | 18.8 µM | COc1cc(/C=C/COC(=O)/C=C/c2cc(OC)c(O)c(OC)c2)ccc1O |  | 
11 | 20.3 µM | 16 µM | > 20 µM | 12.7 µM | O=C(/C=C/c1ccc(O)cc1)OCCc1ccc(O)c(O)c1 |  | 
12 | 25.6 µM | 22.3 µM | > 20 µM | 19.8 µM | COc1cc(/C=C/COC(=O)/C=C/c2ccc(O)c(OC)c2)ccc1O |  | 
13 | > 100 µM | > 100 µM | > 20 µM | > 50 µM | OCCc1ccc(O)cc1 [TYROSOL] |  | 
14 | 80.2 µM | 72.8 µM | > 20 µM | > 50 µM | COc1cc(/C=C/C(=O)NCCc2ccc(O)cc2)cc(OC)c1O [TRANS-N-SINAPOYLTYRAMINE] |  | 
15 |  |  |  |  | COc1cc(/C=C/C(=O)OCc2cc(OC)c(O)c(OC)c2)ccc1O | 168 µM | 
16 |  |  |  |  | COc1cc(/C=C/C(=O)OCCc2ccc(O)c(N)c2)cc(OC)c1O | 186 µM | 
17 |  |  |  |  | COc1cc(/C=C/C(=O)OCCc2ccc(O)c(O)c2)ccc1N | 244 µM | 
18 | 14.2 µM | 10.6 µM | > 20 µM | 8.3 µM | COc1cc(/C=C/C(=O)Oc2ccc(O)cc2C(C)=O)ccc1O |  | 
19 |  |  |  |  | COc1cc(/C=C/C(=O)OCCc2ccc(N)nc2)cc(OC)c1O | 210 µM | 
20 | 74.5 µM | 68.8 µM | > 20 µM | 30.4 µM | COc1cc(C=C(S)C(=O)OCCc2ccc(O)cc2)ccc1O |  | 
21 |  |  |  |  | COc1cc(/C=C/C(=O)OCCCc2ccc(O)cc2)ccc1O | 190 µM | 
22 | 93.7 µM | 80.4 µM | > 20 µM | 13.8 µM | COC(=O)C1=CO[C@@H](C)[C@@H](C=O)[C@@H]1CC(=O)OCCc1ccc(O)cc1 |  | 
23 | 10.5 µM | 10.1 µM | > 20 µM | 8.1 µM | COc1ccc(CCOC(=O)/C=C\c2cc(OC)c(O)c(OC)c2)cc1OC |  | 
24 | 89.2 µM | 83.2 µM | > 20 µM | 40.6 µM | COc1cc(/C=C(\C#N)C(=O)OCCc2ccc(O)cc2)cc(Br)c1O |  | 
25 | 8.6 µM | 9.2 µM | > 20 µM | 7.8 µM | COc1ccc(CCOC(=O)/C=C/c2cc(OC)c(O)c(OC)c2)cc1OC | 214 µM | 
26 | 8.9 µM | 7.3 µM | > 20 µM | 5.4 µM | COc1cc(/C=C/C(=O)OCCc2ccc(OC)c(OC)c2)ccc1O | 274 µM | 

From ChEMBL document CHEMBL3822450, “Novel c-Met inhibitory olive secoiridoid semisynthetic analogs for the control of invasive breast cancer” (Eur J Med Chem, 2016)
